Data: ChEMBL document CHEMBL3585284, “Preparation and biological evaluation of conformationally constrained BACE1 inhibitors” (Bioorg Med Chem, 2015)

Columns and labels:
P-gp [1] = assay: Permeability in P-gp expressing MDCK cells; assay type: ADME, cell-based, Canis lupus familiaris; details: dog, MDCK-MDR1; read-out: permeability
[2] = Dissociation constant, pKa of the compound; assay type: physicochemical
P-gp [3] = assay: Efflux ratio in P-gp expressing MDCK cells; assay type: ADME, cell-based, Canis lupus familiaris; details: dog, MDCK-MDR1
Plasma = assay: Plasma concentration in PDAPP (V717F) transgenic mouse at 100 mg/kg, sc; assay type: ADME, organism-based; details: in vivo
Method in brief: (§1)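 Brain and plasma samples from PDAPP mice dosed subcutaneously were homogenized (brain) and mixed with methanol/acetonitrile (1:1, v/v) containing internal standard to precipitate protein. After centrifugation, supernatant was diluted 4-fold with water/methanol (1:1, v/v). Drug was quantified against calibration standards by LC–MS/MS on a C18 column.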

Brain = assay: Drug level in brain of PDAPP (V717F) transgenic mouse at 100 mg/kg, sc; assay type: ADME, organism-based; details: in vivo, read-out: Drug uptake; method in brief: as §1
[4] = Drug metabolism in mouse microsomes; assay type: ADME, Microsome

Papp (P-gp [1]) | pKa [2] | efflux ratio (P-gp [3]) | concentration (Plasma) | concentration (Brain) | Drug metabolism [4] | Structure (SMILES)
2.9 ×10⁻⁶ cm/s | 9.7 | 10 | – | – | – | Cl.NC1=NC2CCC(NC(=O)c3cccc(Cl)c3)CC2CS1 (stereo not given)
2.2 ×10⁻⁶ cm/s | 9 | 8.5 | – | – | – | Cl.NC1=N[C@]23CC[C@H](NC(=O)c4cccc(Cl)c4)C[C@@H]2[C@@H](COC3)S1
7.2 ×10⁻⁶ cm/s | – | 2.7 | – | – | – | NC1=NC2CCC(OC(=O)c3cccc(Cl)c3)CC2CS1.O=C(O)C(F)(F)F (stereo not given)
– | – | – | 9.3 µM | 0.75 µM | metabolite_notdetected | NC1=NC2CCC(NC(=O)c3cccc(Cl)c3)CC2CS1 (stereo not given)
– | – | – | 6.7 µM | 0.61 µM | metabolite_notdetected | NC1=N[C@]23CC[C@H](NC(=O)c4cccc(Cl)c4)C[C@@H]2[C@@H](COC3)S1
– | 8.2 | – | – | – | – | NC1=NC23CCC(NC(=O)c4cccc(Cl)c4)CC2(COC3)CS1 (racemic)
